ChEMBL document CHEMBL3425461, “Positron emission tomography to elucidate pharmacokinetic differences of regioisomeric retinoid x receptor agonists” (ACS Med Chem Lett, 2015)
Values belong to the compound of their own block, whether it stands above or below them.

Legend:
[1] = Retention time of the compound by HPLC method; type: physicochemical
Outline: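 Reversed-phase HPLC, 3 μm column, 0.7 mL/min, methanol/25 mM ammonium acetate pH 5.0 (80:20 v/v) mobile phase, UV detection at 260 nm.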

[2] = biological target: T1, Retinoic acid receptor RXR-alpha (Homo sapiens, UniProt P19793); experiment: Agonist activity at RXRalpha (unknown origin) expressed in COS1 cells incubated for 18 hrs by luciferase reporter gene assay; type: cell-based, COS-1
T1 sequence (P19793 whole entry): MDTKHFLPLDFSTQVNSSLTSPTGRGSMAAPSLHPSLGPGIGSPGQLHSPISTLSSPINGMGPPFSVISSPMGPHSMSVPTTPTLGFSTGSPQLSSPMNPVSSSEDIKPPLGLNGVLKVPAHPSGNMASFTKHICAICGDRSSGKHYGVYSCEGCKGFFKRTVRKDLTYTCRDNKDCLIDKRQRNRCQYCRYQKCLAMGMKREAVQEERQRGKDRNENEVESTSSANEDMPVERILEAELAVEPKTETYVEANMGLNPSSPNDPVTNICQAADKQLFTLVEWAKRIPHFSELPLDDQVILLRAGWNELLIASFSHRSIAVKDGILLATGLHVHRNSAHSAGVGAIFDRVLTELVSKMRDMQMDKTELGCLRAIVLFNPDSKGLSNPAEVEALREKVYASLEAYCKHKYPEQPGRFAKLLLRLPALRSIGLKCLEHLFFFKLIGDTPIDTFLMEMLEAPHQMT

[3] = Drug level in ICR mouse brain at 30 mg/kg, po administered as single dose measured after 1 hr
[4] = AUC in mouse blood at 30 mg/kg, po; type: ADME, organism-based; design: dose 30 mg/kg, route oral
Outline: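 AUC at 30 mg/kg p.o. in mice taken from earlier work; skip.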

[5] = Drug level in ICR mouse plasma at 30 mg/kg, po administered as single dose measured after 1 hr; type: ADME, organism-based; design: dose 30 mg/kg, route oral
Outline: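 Single oral dose of 30 mg/kg given as 0.5% CMC suspension to mice; blood and brain concentrations of non-radioactive compound measured 1 h after dosing.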

[6] = Ratio of drug level in brain to plasma of ICR mouse at 30 mg/kg, po administered as single dose measured after 1 hr
Heart [7] = experiment: Drug uptake in ICR mouse heart at 8 to 11 MBq, iv during 0 to 30 mins by PET imaging method; type: ADME, organism-based; details: in vivo
Outline: (§1)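 Tracer in EtOH diluted with saline to 10 MBq, given i.v. or p.o.; 30 min PET scan; blood radioactivity as %ID/mL from heart %ID divided by heart volume; AUC over 0–30 min; bioavailability as dose-corrected oral AUC over i.v. AUC; n = 3–5, mean ± SEM.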

Heart [8] = experiment: Drug uptake in ICR mouse heart at 8 to 11 MBq, iv by PET/CT imaging method; type: ADME, organism-based; details: in vivo
Outline: (§2)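 Tracer dissolved in EtOH, diluted with saline to 10 MBq, given i.v. or p.o.; 30 min PET/CT scan, images reconstructed at selected times; organ ROIs defined from PET/CT data; uptake expressed as %ID (organ Bq per whole-body Bq) from mean pixel radioactivity; n = 3–5, mean ± SEM; one-way ANOVA then t-test.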

Kidney [9] = experiment: Drug uptake in ICR mouse kidney at 8 to 11 MBq, iv by PET/CT imaging method; type: ADME, organism-based; details: in vivo
[10] = Drug uptake in ICR mouse urinary bladder at 8 to 11 MBq, po by PET/CT imaging method; type: ADME, organism-based; details: in vivo; outline: as §2
Liver [11] = experiment: Drug uptake in ICR mouse liver at 8 to 11 MBq, iv by PET/CT imaging method; type: ADME, organism-based; details: in vivo; outline: as §2
Kidney [12] = experiment: Drug uptake in ICR mouse kidney at 8 to 11 MBq, po by PET/CT imaging method; type: ADME, organism-based; details: in vivo
Heart [13] = experiment: Ratio of AUC (0 to 30 mins) in ICR mouse heart at 8 to 11 MBq, po to AUC (0 to 30 mins) in ICR mouse heart at 8 to 11 MBq, iv; type: ADME, organism-based; details: in vivo; outline: as §1
Stomach [14] = experiment: Drug uptake in ICR mouse stomach at 8 to 11 MBq, po after 30 mins by PET/CT imaging method; type: ADME, organism-based; details: in vivo, 0.5 h; outline: as §2
[15] = Drug uptake in ICR mouse gall bladder at 8 to 11 MBq, po by PET/CT imaging method; type: ADME, organism-based; details: in vivo; outline: as §2
[16] = Drug uptake in ICR mouse urinary bladder at 8 to 11 MBq, iv by PET/CT imaging method; type: ADME, organism-based; details: in vivo; outline: as §2
Duodenum [17] = experiment: Drug uptake in ICR mouse duodenum at 8 to 11 MBq, iv by PET/CT imaging method; type: ADME, organism-based; details: in vivo; outline: as §2
Liver [18] = experiment: Drug uptake in ICR mouse liver at 8 to 11 MBq, po by PET/CT imaging method; type: ADME, organism-based; details: in vivo; outline: as §2
Duodenum [19] = experiment: Drug uptake in ICR mouse duodenum at 8 to 11 MBq, po by PET/CT imaging method; type: ADME, organism-based; details: in vivo; outline: as §2
[20] = Drug uptake in ICR mouse gall bladder at 8 to 11 MBq, iv by PET/CT imaging method; type: ADME, organism-based; details: in vivo; outline: as §2
Stomach [21] = experiment: Drug uptake in ICR mouse stomach at 8 to 11 MBq, po by PET/CT imaging method; type: ADME, organism-based; details: in vivo; outline: as §2

Compound: CCN(c1ccc(OCC(C)C)c(C(C)C)c1)c1ccc(C(=O)O)cn1
concentration at 1 h [3]: 2570 ng/mL
Retention_time [1]: 11.7 min
AUC [4]: 18800 ng·h/mL
EC50 [2]: 169 nM
concentration at 1 h [5]: 6760 ng/mL
Kp at 1 h [6]: 0.38

Compound: CCN(c1ccc(OCC(C)C)c(C(C)C)c1)c1ccc([11C](=O)O)cn1
Drug uptake (Heart [7]): Active

Compound: CCN(c1ccc(C(C)C)c(OCC(C)C)c1)c1ccc(C(=O)O)cn1
concentration at 1 h [3]: 978 ng/mL
Retention_time [1]: 12.7 min
AUC [4]: 1140 ng·h/mL
concentration at 1 h [5]: 1320 ng/mL
Kp at 1 h [6]: 0.74

Compound: CCN(c1ccc(C(C)C)c(OCC(C)CF)c1)c1ccc(C(=O)O)cn1 (stereo unspecified)
Retention_time [1]: 7.63 min
EC50 [2]: 12 nM

Next, values leading:

Retention_time [1]: 6.7 min
EC50 [2]: 450 nM
Compound: CCN(c1ccc(OCC(C)CF)c(C(C)C)c1)c1ccc(C(=O)O)cn1 (stereo unspecified)

concentration at 1 h [5]: 4150 ng/mL
Compound: C=C(c1ccc(C(=O)O)cc1)c1cc2c(cc1C)C(C)(C)CCC2(C)C [BEXAROTENE]

Drug uptake (Heart [8]): Active
Drug uptake (Kidney [9]): Not Active
Drug uptake [10]: Not Active
Drug uptake (Liver [11]): Active
Drug uptake (Kidney [12]): Not Active
Ratio (Heart [13]): 0.18
Drug uptake (Stomach [14]): Active
Drug uptake [15]: Active
Drug uptake [16]: Not Active
Drug uptake (Duodenum [17]): Active
Drug uptake (Liver [18]): Active
Drug uptake (Duodenum [19]): Active
Drug uptake [20]: Active
Drug uptake (Stomach [21]): Active
Compound: CCN(c1ccc(C(C)C)c(OCC(C)C[18F])c1)c1ccc(C(=O)O)cn1 (stereo unspecified)

Drug uptake (Heart [7]): Active
Compound: CCN(c1ccc(C(C)C)c(OCC(C)C)c1)c1ccc([11C](=O)O)cn1

Drug uptake (Heart [8]): Active
Drug uptake (Kidney [9]): Not Active
Drug uptake [10]: Not Active
Drug uptake (Liver [11]): Active
Drug uptake (Kidney [12]): Not Active
Ratio (Heart [13]): 0.43
Drug uptake (Stomach [14]): Active
Drug uptake [15]: Active
Drug uptake [16]: Not Active
Drug uptake (Duodenum [17]): Active
Drug uptake (Liver [18]): Active
Drug uptake (Duodenum [19]): Active
Drug uptake [20]: Active
Drug uptake (Stomach [21]): Active
Compound: CCN(c1ccc(OCC(C)C[18F])c(C(C)C)c1)c1ccc(C(=O)O)cn1 (stereo unspecified)
